High-throughput results (PubChem BioAssay)
5HT1E ag – 5-HT1E (human) receptor agonism. P28566. CHO 5-HT1E Ga15 NFAT-bla reporter, FRET; 0% DMSO wells, 100% control agonist wells. activation, % at 6 µM. 65,000 tested, 0.69% active;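 active = activation above a set limit, the screen-wide mean activation plus 3 SD, cut at about 8.5% in these data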
Target sequence (P28566 whole entry, looked up): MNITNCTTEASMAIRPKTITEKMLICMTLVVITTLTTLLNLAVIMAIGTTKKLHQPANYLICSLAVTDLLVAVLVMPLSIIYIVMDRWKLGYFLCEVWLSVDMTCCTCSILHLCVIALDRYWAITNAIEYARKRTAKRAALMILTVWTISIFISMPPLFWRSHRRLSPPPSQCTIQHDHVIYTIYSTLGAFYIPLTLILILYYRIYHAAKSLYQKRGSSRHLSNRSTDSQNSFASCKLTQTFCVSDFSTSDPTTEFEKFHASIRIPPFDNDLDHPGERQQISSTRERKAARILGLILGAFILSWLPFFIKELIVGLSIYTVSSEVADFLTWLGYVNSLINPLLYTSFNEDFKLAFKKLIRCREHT
HTR1E antagonist – 5-HT1E (human) receptor antagonism. AID 571. inhibition, % at 6 µM. CHO 5-HT1E Ga15 NFAT-bla reporter, FRET, antagonist. 65,000 tested, 0.99% active. P28566;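 active = inhibition above a set limit, the mean inhibition across every tested compound plus 3 SD, cut at about 29% in these data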;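 note: signal is the 460 over 535 nm emission ratio of beta-lactamase substrate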
S1P3 ag – agonists of human S1P3 receptor | AID 373 | S1P3 NFAT-BLA reporter cells, agonism, FRET ratio; relative to 1 µM S1P, basal subtracted | 60,000 tested, 0.1% active | activation, % at 4.5 µM | Q99500;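 active = activation above the screen-wide mean plus 3 SD, cut at about 4.5% in these data, passing the limit was not always enough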
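material = human S1P3 NFAT-BLA reporter CHO cells | schedule = 4 h compound at 37 °C, 2 h substrate at RT | measured by = fluorescent BLA substrate, ex 405 nm, em 460/535 nm ratio | controls = 1 µM S1P reference | replication = primary once, confirmation triplicate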
HTR1A agonist – agonists of human 5-HT1a serotonin receptor; P08908; CHO 5-HT1a Ga15 NFAT-bla reporter, FRET ratio; 0% basal, 100% maximal reference agonist; 65,000 tested, 0.56% active; AID 567; activation, % at 10 µM;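 active = activation above the screen-wide mean activation plus 3 SD, cut at about 19% in these data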
S1P1 ag-PAM – S1P1 (human) agonism or agonism potentiation; P21453; S1P1 CRE-bla cells, forskolin, beta-lactamase FRET, potentiator mode; S1P1 agonist co-added at EC20, 2 nM; 100% = saturating reference agonist, 0% = basal; activation, % at 9.5 µM; 56,000 tested, 0.57% active; AID 449;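 active = activation above a cutoff set at the mean activation of all tested compounds plus 3 SD, cut at about 54% in these data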;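 note: forskolin at 4 µM as EC80 and the EC20 agonist is SEW2871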
5-HT1A blocker – antagonists of human 5-HT1a serotonin receptor. P08908. CHO 5-HT1a Ga15 NFAT-bla reporter, antagonist mode. inhibition, % at 10 µM. 62,000 tested, 0.68% active. AID 612;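 active = inhibition above the mean of all tested compounds plus 3 SD, cut at about 43% in these data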;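 note: receptor stimulated by 5-CT agonist at 100 nM near EC80; beta-lactamase reporter measured by ratiometric fluorescence of a cleavable substrate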
Large screens that a line does not name were inactive. In the library only some 3% were active in any assay of this set; here they are far more common.

COCCN(CC(=O)NCc1ccccc1)C(=O)CCC(=O)Nc1ccccn1	none
Cc1cc(C(=O)CSc2nnc(-c3cccnc3)n2-c2ccccc2F)c(C)n1C	S1P1 ag-PAM 101
N#Cc1ccc(NC(=O)Nc2ccc(Cl)cc2)cc1	S1P1 ag-PAM 129
N#CCCn1c2ccccc2c2nc3ccccc3nc21	HTR1E antagonist 38.3
Cc1nc(=O)c(-c2ccccc2)c(C)n1-c1ccc(O)c(C(=O)O)c1	HTR1A agonist 22 (no result: S1P1 ag-PAM)
COc1cccc(OCC(O)CN2CCC(Cc3ccccc3)CC2)c1 (stereo not drawn)	5-HT1A blocker 52
Oc1c(I)cc(Cl)c2cccnc12	none (no result: 5-HT1A blocker)
CCCCCOC(=O)c1[nH]c2c(c1C)C(=O)CC(c1ccco1)C2 (stereo not drawn)	HTR1E antagonist 82, 5-HT1A blocker 66
S=c1[nH]nc(COc2ccc3c(c2)OCO3)n1-c1ccccc1	5HT1E ag 28
COCCn1c(=O)[nH]c2cc(C(=O)NCCN3CCN(c4cccc(Cl)c4)CC3)ccc2c1=O	HTR1A agonist 28 (no result: S1P3 ag, S1P1 ag-PAM)
Nc1nc2ccc(Oc3ccccc3)cc2s1	none
O=C(CCn1c(=O)sc2ccccc21)NCc1cccs1	HTR1A agonist 74 (no result: S1P3 ag, S1P1 ag-PAM)
O=C(NCc1ccco1)c1cccc2c1C(=O)N(C1CCCCC1)C2	HTR1E antagonist 30
CCC(C(=O)Nc1nnc(-c2ccco2)s1)c1ccccc1 (stereo not drawn)	none
O=c1c2ccccc2nc(N2CCN(c3ccccc3)CC2)n1Cc1ccccc1	5-HT1A blocker 47
Oc1c(C(c2cccc(F)c2)N2CCN(Cc3ccccc3)CC2)sc2ncnn12 (stereo not drawn)	none
Cc1ccc(C(=O)C2CCN(CC(=O)Nc3ccc(N(C)C)cc3)CC2)cc1	5HT1E ag 12
Cc1sc2ncnc(SCc3ccco3)c2c1C	none
Cn1c(=O)cc(OCCCC(=O)NCCN2CCN(c3ccccc3F)CC2)c2ccccc21	none
CC1=C(C(=O)OCC(C)C)C(c2cccc(F)c2)N2C(=O)C(C)SC2=N1 (stereo not drawn)	5HT1E ag 14
Cc1ccc(C(=O)CSC2=C(C#N)C(c3ccco3)C3=C(CC(C)(C)CC3=O)N2)cc1 (stereo not drawn)	none
COC(=O)C1=C(C)N(C)C(C)=C(C(=O)OC)C1c1ccccn1	none
CCOc1cccc(-c2nnc3sc(-c4cc(OC)c(OC)cc4OC)nn23)c1	none
CCOc1cccc(-c2nnc3sc(C4CCCCC4)nn23)c1	none (no result: 5-HT1A blocker)
O=C(O)CCNS(=O)(=O)c1ccc(Oc2ccccc2)cc1	none
CC(C)Oc1ccccc1C1CC(=O)Nc2cc3c(cc21)OCO3 (stereo not drawn)	HTR1E antagonist 61, 5-HT1A blocker 54
Cn1c(C(=O)NCCC2=CCCCC2)cc2c(=O)n3ccccc3nc21	none
CCOC(=O)C(C)c1nn(C)c(=O)c2ccccc12 (stereo not drawn)	none (no result: S1P1 ag-PAM)
CCOc1ccc(N(CC(=O)NCc2cccc(OC)c2)S(=O)(=O)c2c(C)noc2C)cc1	none
Cn1c(C(=O)NCCCN2CCCC2=O)cc2c(=O)n3ccccc3nc21	HTR1E antagonist 30.4
COc1ccc(CC(=O)Nc2c3c(nn2-c2cccc(C)c2C)CS(=O)C3)cc1 (stereo not drawn)	5HT1E ag 19
OC(COC1CCCCC1)CN1CCN(c2ccccc2)CC1 (stereo not drawn)	5-HT1A blocker 45
Cc1ccc(-c2csc3ncnc(-n4nc(C)cc4N)c23)cc1	5HT1E ag 8.7
O=C(CCn1nnc2ccccc21)N1CCC(O)(c2cccc(F)c2)CC1	none (no result: S1P3 ag, S1P1 ag-PAM)
CCCCNC(=O)C1CCCN1C(=O)Nc1cccc(OC)c1 (stereo not drawn)	none
CC1CCCCC1n1c(=S)[nH]c2ccccc2c1=O (stereo not drawn)	5HT1E ag 11 (no result: S1P3 ag, S1P1 ag-PAM)
CC1(C)CC(=O)c2cc(OCC(=O)NCc3cccnc3)ccc2O1	none
COc1ccc(C(c2nnnn2C2CCCCC2)N2CCN(c3ccccc3)CC2)cc1 (stereo not drawn)	5-HT1A blocker 51.6
O=C(c1ccco1)N1CCN(C(=O)C2CCN(S(=O)(=O)Cc3ccccc3)CC2)CC1	none
Oc1c(CN2CCCCC2)cc(Br)c2cccnc12	HTR1E antagonist 41, 5-HT1A blocker 47
O=C(O)CC1C(=O)NCCN1Cc1ccc(F)c(F)c1 (stereo not drawn)	5HT1E ag 22
N#CCCS(=O)(=O)c1nnnn1-c1ccccc1	HTR1E antagonist 79, S1P1 ag-PAM 70, 5-HT1A blocker 87
Cc1ccccc1Cn1nc(C)c(NC(=O)c2noc3c2CC(C(C)(C)C)CC3)c1C (stereo not drawn)	none
CCc1cccc(Nc2cc(C)nc3nc(C)nn23)c1	none
CCOc1cc(C)nc(NCCc2ccc(OC)c(OC)c2)n1	none
CCOC(=O)c1ccc(NC(=O)COC)cc1	none (no result: S1P1 ag-PAM)
O=C(OCn1nnc2ccccc2c1=O)C1COc2ccccc2O1 (stereo not drawn)	none
CCCc1ccc(Oc2cn[nH]c2-c2ccc(O)c(C)c2O)cc1	S1P1 ag-PAM 58
CCOC(=O)CS(=O)(=O)c1nc(-c2ccc(F)cc2)cc(C(F)(F)F)n1	HTR1E antagonist 82, 5-HT1A blocker 102
O=C(Nc1ccc(Oc2ccccc2)cc1)c1cnc2n(c1=O)CCS2	S1P1 ag-PAM 94
O=C1CN(C(=O)OCc2ccccc2)c2ccccc2N1	HTR1E antagonist 48 (no result: S1P3 ag, S1P1 ag-PAM)
CCOC(=O)c1ccc(NC(=O)C2CC2)cc1	none
O=C(O)CN1C(=O)Nc2ccc(Br)cc2C1c1ccccc1 (stereo not drawn)	HTR1E antagonist 32 (no result: S1P3 ag, S1P1 ag-PAM)
Cc1ccc(-c2nnn(CC(=O)N(c3cccc(F)c3)C(C(=O)NC3CCCC3)c3ccco3)n2)o1 (stereo not drawn)	HTR1E antagonist 32.2
COc1ccccc1-c1nnc2sc(C3CCCCC3)nn12	none (no result: 5-HT1A blocker)
COc1cc(C(=O)N2CCC(c3nc(-c4cccnc4)no3)CC2)cc(OC)c1OC	none
Brc1ccc2ncnc(Nc3ccc(N4CCOCC4)cc3)c2c1	S1P1 ag-PAM 60.9
CC(C)c1cc(=O)oc2c3c4c(cc12)CCCN4CCC3	none
O=C1c2ccccc2C(Nc2ccc(Cl)cn2)N1c1cccnc1 (stereo not drawn)	none
CCOC(=O)/N=C(/NC(=O)Nc1ccc(C(=O)OCC)cc1)OC	5HT1E ag 9.3
CN1CCN(S(=O)(=O)c2ccc(NC(=O)c3cccs3)cc2)CC1	none
CCn1c2ccccc2c2nnc(SCc3ccccc3)nc21	HTR1E antagonist 33
FC(F)(F)c1cccc(N2CCN(Cc3cccnc3)CC2)c1	none
